Laboratory results taken from ChEMBL document CHEMBL1155662, “New phloroglucinol derivatives from Hypericum papuanum” (2000).
In brackets after ≈: the same amount, converted by molar mass.

Experiments:
Type in all cases: functional
[1] = tested on: Staphylococcus epidermidis; assay: Antibacterial activity against Staphylococcus epidermidis ATCC 12228 after 20 hrs by MTT assay; details: ATCC 12228, 20 h
How it was run: (§1)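 Twofold broth doubling-dilution in nutrient broth. Overnight 37 °C cultures diluted to about 10^5 cells/mL. Compounds from 1 mg/mL MeOH stocks were dried in the first wells, then redissolved in DMSO, broth and culture before serial dilution. Plates held 20 h at 37 °C in a moist atmosphere. 0.25% aqueous MTT was added and plates reincubated 4 h; violet turbid wells scored as living bacteria.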

Micrococcus luteus = assay: Antibacterial activity against Micrococcus luteus ATCC 9341 after 20 hrs by MTT assay; details: ATCC 9341, 20 h; how it was run: as §1
Bacillus cereus = assay: Antibacterial activity against Bacillus cereus ATCC 10702 after 20 hrs by MTT assay; details: ATCC 10702, 20 h; how it was run: as §1

MIC [1] [µg/mL] | MIC (Micrococcus luteus) [µg/mL] | MIC (Bacillus cereus) [µg/mL] | Compound
4 (≈ 12.4 µM) | 1 (≈ 3.09 µM) | 2 (≈ 6.19 µM) | O=C(N[C@H](CO)[C@H](O)c1ccc([N+](=O)[O-])cc1)C(Cl)Cl [CHLORAMPHENICOL]
64 (≈ 186 µM) | 64 (≈ 186 µM) | 64 (≈ 186 µM) | C=C(C)[C@@H]1CC23C(=O)C(C(=O)C(C)C)=C(O)[C@](C)(C[C@H]2C1(C)C)C3=O [LALIBINONE A]
128 (≈ 372 µM) | 64 (≈ 186 µM) | 64 (≈ 186 µM) | C=C(C)[C@H]1CC23C(=O)C(C(=O)C(C)C)=C(O)[C@](C)(C[C@H]2C1(C)C)C3=O [LALIBINONE B]
32 (≈ 89.3 µM) | 64 (≈ 179 µM) | 16 (≈ 44.6 µM) | C=C(C)[C@@H]1CC23C(=O)[C@@](C)(C[C@H]2C1(C)C)C(=O)C(C(=O)C(C)CC)=C3O (stereo partly drawn) [LALIBINONE C]
32 (≈ 89.3 µM) | 64 (≈ 179 µM) | 16 (≈ 44.6 µM) | C=C(C)[C@H]1CC23C(=O)[C@@](C)(C[C@H]2C1(C)C)C(=O)C(C(=O)C(C)CC)=C3O (stereo partly drawn) [LALIBINONE D]
> 256 | > 128 | > 128 | CC(C)C(=O)C1=C(O)[C@]2(C)C[C@H]3C(C)(C)CCC3(C1=O)C2=O [LALIBINONE E]
